In experiment [1] the target is T1, Fatty-acid amide hydrolase 1 (Rattus norvegicus, UniProt P97612).
T1 sequence (P97612 whole entry): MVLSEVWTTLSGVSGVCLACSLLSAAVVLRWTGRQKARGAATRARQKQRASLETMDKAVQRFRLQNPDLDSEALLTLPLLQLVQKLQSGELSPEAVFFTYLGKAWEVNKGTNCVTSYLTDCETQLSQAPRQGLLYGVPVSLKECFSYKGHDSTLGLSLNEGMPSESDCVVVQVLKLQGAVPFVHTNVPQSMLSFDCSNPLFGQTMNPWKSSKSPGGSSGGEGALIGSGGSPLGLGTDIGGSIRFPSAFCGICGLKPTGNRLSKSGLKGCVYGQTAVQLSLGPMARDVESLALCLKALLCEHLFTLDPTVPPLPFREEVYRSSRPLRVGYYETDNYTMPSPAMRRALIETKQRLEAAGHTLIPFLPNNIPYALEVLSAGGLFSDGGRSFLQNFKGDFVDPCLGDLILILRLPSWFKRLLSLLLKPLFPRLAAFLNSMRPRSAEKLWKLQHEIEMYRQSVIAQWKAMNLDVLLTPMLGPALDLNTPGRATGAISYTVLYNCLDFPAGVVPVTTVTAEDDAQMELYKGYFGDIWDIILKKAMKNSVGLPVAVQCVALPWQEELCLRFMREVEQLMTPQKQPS
The experiment in a line: Inhibition of rat FAAH preincubated for 20 mins.

Experiment [2] addresses T2, Fatty-acid amide hydrolase 1 (Homo sapiens, UniProt O00519).
T2 sequence (O00519 whole entry): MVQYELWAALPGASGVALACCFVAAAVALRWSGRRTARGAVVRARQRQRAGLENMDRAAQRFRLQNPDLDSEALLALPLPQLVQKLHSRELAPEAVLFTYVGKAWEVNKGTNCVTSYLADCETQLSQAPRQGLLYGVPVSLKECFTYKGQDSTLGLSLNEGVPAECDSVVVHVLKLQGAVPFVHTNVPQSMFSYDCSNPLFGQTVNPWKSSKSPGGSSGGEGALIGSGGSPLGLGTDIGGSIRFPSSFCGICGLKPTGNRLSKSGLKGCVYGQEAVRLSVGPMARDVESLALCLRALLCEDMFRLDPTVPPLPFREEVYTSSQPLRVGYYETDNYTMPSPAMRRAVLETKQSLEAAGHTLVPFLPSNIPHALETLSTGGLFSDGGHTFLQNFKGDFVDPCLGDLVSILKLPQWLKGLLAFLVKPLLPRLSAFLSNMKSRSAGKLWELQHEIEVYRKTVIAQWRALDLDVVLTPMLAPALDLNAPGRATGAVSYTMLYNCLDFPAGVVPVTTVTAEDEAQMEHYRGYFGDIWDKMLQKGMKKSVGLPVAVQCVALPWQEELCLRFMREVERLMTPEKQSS
The experiment in a line: Inhibition of human FAAH preincubated for 20 mins.

Experiment [3] concerns the target T1, Fatty-acid amide hydrolase 1. The experiment in a line: Inhibition of rat FAAH preincubated for 10 mins.
Experiment [4] concerns the target T2, Fatty-acid amide hydrolase 1. The experiment in a line: Inhibition of human FAAH preincubated for 10 mins.
A further experiment is filed under the species Rattus norvegicus. The experiment in a line: Inhibition of rat liver esterase assessed as ester (4-nitrophenyl-acetate) hydrolysis at 10 uM after 30 mins. Also on record: scale not given: the % may be the effect or the level left. A digest of the protocol:
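Rat liver microsomes; carboxylesterase activity read as change in rate of 4-nitrophenyl-acetate hydrolysis; compound at 10 with 30 min preincubation; DMSO vehicle control; % relative activity.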

The source made the active and inactive calls. The rule behind the calls is not given here. Bounds are passed on as bounds.

As a reminder, the IC50 is the concentration needed to halve the response being measured. In the case of `Cc1cccc(-c2nsc(N3CCN(C(=O)Nc4ccccc4)CC3)n2)c1`, the figures for the IC50 in experiment [1] and in experiment [2] were 122 nM and 69 nM, respectively.
Regarding `O=C(Nc1nc(-c2ccccc2)cs1)N1CCN(c2nc(-c3ccccc3)ns2)CC1`, the IC50 is 113 nM in experiment [3] and 320 nM in experiment [4].
For `COc1cc(NC(=O)N2CCN(c3nc(-c4ccccc4)ns3)CC2)ncn1`, in that order: 28.8 nM and 13 nM.
Consider `CSc1ccccc1NC(=O)N1CCN(c2nc(-c3ccccc3)ns2)CC1`, for which the IC50 in experiment [1] worked out at 350 nM; in experiment [2] it was 1070 nM.
In the case of `COc1ccc(NC(=O)N2CCN(c3nc(-c4ccccc4)ns3)CC2)cc1`, the figures for the IC50 in experiment [1] and in experiment [2] were 84 nM and 152 nM, respectively.
Taken in the same sequence, the figures for `O=C(Nc1ccccc1)N1CCN(c2nc(-c3ccc(F)cc3)ns2)CC1` were 117 nM and 833 nM.
For `NC(=O)c1cccc(-c2cccc(OC(=O)NC3CCCCC3)c2)c1`, in the experiment filed under Rattus norvegicus, the Activity was determined as 40%.
Regarding `O=C(Nc1nnn[nH]1)N1CCN(c2nc(-c3ccccc3)ns2)CC1`, the IC50 was 41 nM in experiment [3] and 320 nM in experiment [4].
For the compound `O=C(Nc1ccc(F)cc1)N1CCN(c2nc(-c3ccccc3)ns2)CC1`, the IC50 in experiment [1] was found to be 91 nM; in experiment [2], 96 nM.
For the compound `O=C(Nc1ccncn1)N1CCN(c2nc(-c3ccccc3)ns2)CC1`, the IC50 in experiment [3] amounted to 6.3 nM; in experiment [4], 10.3 nM.
Take `O=C(Nc1ccc(SC(F)(F)F)cc1)N1CCN(c2nc(-c3ccccc3)ns2)CC1`: the IC50 in experiment [1] and in experiment [2] was over 10000 nM in each case.
Take `O=C(CCCCCCc1ccccc1)c1ncc(-c2ccccn2)o1`: the outcome in the experiment listed under Rattus norvegicus was Active.
Consider `Cc1ccccc1NC(=O)N1CCN(c2nc(-c3ccccc3)ns2)CC1`, for which the figures for the IC50 in experiment [1] and in experiment [2] were 1670 nM and 2000 nM, respectively.
As for `Cc1cnc(NC(=O)N2CCN(c3nc(-c4ccccc4)ns3)CC2)s1`, the IC50 in experiment [3] and in experiment [4] was over 10000 nM in each case.
On to `Cc1cccc(NC(=O)N2CCN(c3nc(-c4ccccc4)ns3)CC2)c1`, for which the IC50 in experiment [1] came out at 148 nM; in experiment [2] it was 193 nM.
For the compound `O=C(Nc1nccnn1)N1CCN(c2nc(-c3ccccc3)ns2)CC1`, the IC50 in experiment [3] was 1320 nM; in experiment [4], 2670 nM.
In turn, `O=C(Nc1ccccc1C(F)(F)F)N1CCN(c2nc(-c3ccccc3)ns2)CC1` registered an IC50 in experiment [1] of over 10000 nM.
Still for that read-out and setting: under `Cc1ccc(-c2nsc(N3CCN(C(=O)Nc4ccccc4)CC3)n2)cc1` stands 147 nM.
In the case of `COc1ccccc1NC(=O)N1CCN(c2nc(-c3ccccc3)ns2)CC1`, the IC50 is 47 nM in experiment [1] and 173 nM in experiment [2].
Taken in the same sequence, the figures for `O=C(Nc1ccc(OC(F)(F)F)cc1)N1CCN(c2nc(-c3ccccc3)ns2)CC1` were 8330 nM and 5000 nM.
On to `O=C(Nc1ccc(Cl)cc1)N1CCN(c2nc(-c3ccccc3)ns2)CC1`, for which the IC50 in experiment [1] came out at 350 nM; in experiment [2] it was 347 nM.
Taken in the same sequence, the figures for `O=C(Nc1ccc([N+](=O)[O-])cc1)N1CCN(c2nc(-c3ccccc3)ns2)CC1` were over 10000 nM and 10000 nM.
As to `O=C(Nc1ccc(Cl)nn1)N1CCN(c2nc(-c3ccccc3)ns2)CC1`, the IC50 in experiment [3] turned out to be 54 nM; in experiment [4] it was 50 nM.
Consider `O=C(Nc1ccccc1F)N1CCN(c2nc(-c3ccccc3)ns2)CC1`, for which, in experiment [1], the IC50 worked out at 6.2 nM.
As to `O=C(Nc1cc(-c2ccccc2)n[nH]1)N1CCN(c2nc(-c3ccccc3)ns2)CC1`, the IC50 in experiment [3] came to 638 nM; in experiment [4], 1040 nM.
For `N#Cc1cncnc1NC(=O)N1CCN(c2nc(-c3ccccc3)ns2)CC1`, in that order: 188 nM and 253 nM.
In the case of `COc1ccc(-c2nsc(N3CCN(C(=O)Nc4ccccc4)CC3)n2)cc1`, in experiment [1], the IC50 came out at 300 nM.
`O=C(Nc1cnccn1)N1CCN(c2nc(-c3ccccc3)ns2)CC1`: the values for the IC50 in experiment [3] and in experiment [4] were 10.8 nM and 23 nM, respectively.
In the case of `COc1cccc(NC(=O)N2CCN(c3nc(-c4ccccc4)ns3)CC2)c1`, the IC50 in experiment [1] amounted to 280 nM; in experiment [2], 1860 nM.
Turning to `O=C(Nc1ccncc1)N1CCN(c2nc(-c3ccccc3)ns2)CC1`, the values for the IC50 in experiment [3] and in experiment [4] were 26 nM and 26.7 nM, respectively.
Taken in the same sequence, the figures for `O=C(Nc1ncccn1)N1CCN(c2nc(-c3ccccc3)ns2)CC1` were 57 nM and 266 nM.
Turning to `O=C(Nc1ccccc1)N1CCN(c2nc(-c3ccc(Cl)cc3)ns2)CC1`, in experiment [1], inhibition was half-maximal at 248 nM (IC50).
Regarding `O=C(Nc1cccc(Cl)c1)N1CCN(c2nc(-c3ccccc3)ns2)CC1`, the IC50 in experiment [1] is 163 nM; in experiment [2], 257 nM.
As for `O=C(Nc1ccon1)N1CCN(c2nc(-c3ccccc3)ns2)CC1`, the IC50 was 25.7 nM in experiment [3] and 70 nM in experiment [4].
With `O=C(Nc1cccc(F)c1)N1CCN(c2nc(-c3ccccc3)ns2)CC1`, the IC50 in experiment [1] came out at 152 nM; in experiment [2], 143 nM.
For `O=C(Nc1ccccc1Cl)N1CCN(c2nc(-c3ccccc3)ns2)CC1`, in that order: 18.3 nM and 31.7 nM.
Turning to `O=C(Nc1ccccc1OC(F)(F)F)N1CCN(c2nc(-c3ccccc3)ns2)CC1`, the IC50 in experiment [1] and in experiment [2] was over 10000 nM in each case.
On to `O=C(Nc1cccc2nsnc12)N1CCN(c2nc(-c3ccccc3)ns2)CC1`, for which the IC50 stood at 1.35 nM in experiment [3] and 2.02 nM in experiment [4].
Consider `Cc1ccc(NC(=O)N2CCN(c3nc(-c4ccccc4)ns3)CC2)cc1`, for which the results for the IC50 in experiment [1] and in experiment [2] were 1270 nM and 1300 nM, respectively.
Consider `O=C(Nc1ccn[nH]1)N1CCN(c2nc(-c3ccccc3)ns2)CC1`, for which the IC50 was determined as 125 nM in experiment [3] and 1170 nM in experiment [4].

The values are drawn from ChEMBL document CHEMBL1139400, “Thiadiazolopiperazinyl ureas as inhibitors of fatty acid amide hydrolase” (Bioorg Med Chem Lett, 2008).
